Data published in the EternaBench riboswitch data.

Tested on: MS2 coat protein
Test: apparent Kd, MS2 coat protein; higher = weaker binding; RNA-MaP array
Method in brief: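 Binding of fluorescently labeled MS2 coat protein, at 1.5 nM to 3 μM and room temperature, was measured with or without input ligand on designed RNAs transcribed on an Illumina sequencing chip from sequenced DNA templates. Apparent Kd was defined as the median of per-cluster binding-curve fits. No design measured on fewer than 10 clusters was kept.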

[1] = designed as: OFF switch for flavin mononucleotide, no ligand
[2] = ligand present: flavin mononucleotide, designed as: OFF switch for flavin mononucleotide
[3] = designed as: ON switch for flavin mononucleotide, no ligand
[4] = ligand present: flavin mononucleotide, designed as: ON switch for flavin mononucleotide
[5] = designed as: ON switch for tryptophan, no ligand
[6] = ligand present: tryptophan, designed as: ON switch for tryptophan

Sequence	apparent Kd [1]	apparent Kd [2]	other results
GGUGGGUCAGGAUAUCCCACACAAUUGCGAACGCGAUGCAGGGAGAAGGGACAUGAGGAUCACCCAUGUGGGAC	54.4 nM	64.9 nM	
GGUUAACAUGAGGAUCACCCAUGUUAGGAUAUGCUACAGAGUCUGGUCCCUGGAAAUGGCAGAAGGAACGUGUU	17.2 nM	16.2 nM	
GUAACGGGAAGCAGUGGCUUGACAUGAGGAUCACCCAUGUACAGAAGGGACGAUUACGUAAUGCGUCAGGAUAUGUGCCGUAGA			apparent Kd [3]: 48 nM; apparent Kd [4]: 28.1 nM
GUACAGGAGGAAGGAUAUAAUGCACAUGAGGAUCACCCAUGUAAGAGGAAAUCACCAUAACUGAUUUAGAAGGACCAGCAAAAC	12 nM	11.3 nM	
GUCAUUCUCAACAUGAGGAUCACCCAUGUCGGUUAUCUGGGCUAGGAUAUCACGAUGCCACUGCGUGAGAAGGAGCGUUCGAUA	67.3 nM	27.5 nM	
GUCGGAGUGGAGAAGGCGCCAACGUAAGCGCGGCGAGGAUAUCCCUACCCUACAUGAGGAUCACCCAUGUCGACGAGAGUAUCG			apparent Kd [3]: 11.3 nM; apparent Kd [4]: 7.99 nM
GUGACUAGCGUAAGGAUAUUCACGAGCGGCGGCUUGAAGAAGGUACAUGAGGAUCACCCAUGUAGGGUAAUCAA	41.6 nM	44.3 nM	
GUUACAUGAGGAUCACCCAUGUGGGCUGUAUGUAGCGCACCUGAGGAUAUGGCCCGGAGGUAGGACCAGAAGGCAGCGAAGAGC	65.4 nM	55.3 nM	
GUUGGAUUUGUGAGGAUAUGGCCGUGACAUUUGGACCAGAAGGCACAUGAGGAUCACCCAUGUAUUGAAGAACG	23.3 nM	53.4 nM	
GUUGUCAUCCAAGGAUAUUGUAAAAGGAGUGGGCAAGAAGGUGGAGAGCAUUGAUGAAGGUACACAUGAGGAUCACCCAUGUUC			apparent Kd [3]: 33.6 nM; apparent Kd [4]: 14.8 nM
UAAAAGUUAGGAUAUACUAGUGAGCAAUGAAUAACAAAGUAACAUGAGGAUCACCCAUGUAGAAGGAACUGCAG	12.1 nM	12.4 nM	
UAAGACGCAGGAUAUACAUGAGGAUCACCCAUGUGCAUACAAGUCAAGAGGUACAUAAGUAGAAGGGCGUGGAU	9.42 nM	14.7 nM	
UAAUCAGUGAUAGGAUAUCGUAGCUCAGAUAGGCGAGAAGGAUCUGACUCCACAUGAGGAUCACCCAUGUUGUACAUACAGGAC			apparent Kd [3]: 19.5 nM; apparent Kd [4]: 17.1 nM
UACAAGUACUAGAAGGAUCGAACCGAAGGUGUGAUAGGAUAUAGAGACAUGAGGAUCACCCAUGUAGGAGUGCAGUCAUACAUU	27.9 nM	23.4 nM	
UACAUGAGGAUCACCCAUGUGGUCAGGUUAUCCCGGACGGGAAGAAGGAUAAGAGAGUAACAUUUAUAGGAUAUUCGCCUCAUU			apparent Kd [3]: 57.8 nM; apparent Kd [4]: 48.9 nM
UACCGGUGACUCGAUACCAGUCCUCUAAAAUACAUGAGGAUCACCCAUGUAACCUUCCCAGACCCUUGGCAGCGACACAUGGAUA			apparent Kd (designed as: ON switch for theophylline, no ligand): 145 nM; apparent Kd (ligand present: theophylline, designed as: ON switch for theophylline): 38.2 nM
UACCUUAACACGGCCGCCACUCUCUAAUAGGAUCAUGGUACCGCACAUGAGGAUCACCCAUGUUUGAGGACCGGGUGUUAUGAAG			apparent Kd [5]: 15.1 nM; apparent Kd [6]: 28.7 nM
UACGGUCAUAGAGGAUAUAGAUCGCGCAACGGUUUCGUGGCCCACAUGAGGAUCACCCAUGUUAUCUAGAAGGCUAUGAGUCGC	6.82 nM	6.8 nM	
UAGGUGCUAGGAGGAUAUUGUGAAUUUAAUUUUCAAGAAGGCCUGAACAGACUGCACAUGAGGAUCACCCAUGUAUCCAACGUC	17.2 nM	11.7 nM	
UAGGUUCUAGUUUCUGCACAUGAGGAUCACCCAUGUUUAGUAAAGGAUAUCACGGUAAGUCGACGUGAGAAGGUUACGUUAGGG	33.6 nM	37 nM	
UAGUACAUGAGGAUCACCCAUGUCGGAGGUCGAGGACCGGUACGGCCGCCACUCGGUCAUGCCCUACGAUACGACAGGAAUCUGU			apparent Kd [5]: 22.2 nM; apparent Kd [6]: 16.8 nM
UCAAGCAUGGAGAAGGCCCGGGUUGACACGUCGGGAGGAUAUCCAGACUCACAUGAGGAUCACCCAUGUUAUUGCGGCGACUCC	40.3 nM	57 nM	
UCAUUGUGAGGAUAUUGAUAGCGGACCUUGAUUCUGUACAACAAGAAGGCACAUGAGGAUCACCCAUGUCAUCA	16.4 nM	58.4 nM	
